Published values collected from several papers.
Compare with care: the assays were run in different laboratories.
Target: Inhibitor of nuclear factor kappa-B kinase subunit beta (IKBKB, Homo sapiens, UniProt O14920)
Sequence (O14920 1-756, as in one of the studies): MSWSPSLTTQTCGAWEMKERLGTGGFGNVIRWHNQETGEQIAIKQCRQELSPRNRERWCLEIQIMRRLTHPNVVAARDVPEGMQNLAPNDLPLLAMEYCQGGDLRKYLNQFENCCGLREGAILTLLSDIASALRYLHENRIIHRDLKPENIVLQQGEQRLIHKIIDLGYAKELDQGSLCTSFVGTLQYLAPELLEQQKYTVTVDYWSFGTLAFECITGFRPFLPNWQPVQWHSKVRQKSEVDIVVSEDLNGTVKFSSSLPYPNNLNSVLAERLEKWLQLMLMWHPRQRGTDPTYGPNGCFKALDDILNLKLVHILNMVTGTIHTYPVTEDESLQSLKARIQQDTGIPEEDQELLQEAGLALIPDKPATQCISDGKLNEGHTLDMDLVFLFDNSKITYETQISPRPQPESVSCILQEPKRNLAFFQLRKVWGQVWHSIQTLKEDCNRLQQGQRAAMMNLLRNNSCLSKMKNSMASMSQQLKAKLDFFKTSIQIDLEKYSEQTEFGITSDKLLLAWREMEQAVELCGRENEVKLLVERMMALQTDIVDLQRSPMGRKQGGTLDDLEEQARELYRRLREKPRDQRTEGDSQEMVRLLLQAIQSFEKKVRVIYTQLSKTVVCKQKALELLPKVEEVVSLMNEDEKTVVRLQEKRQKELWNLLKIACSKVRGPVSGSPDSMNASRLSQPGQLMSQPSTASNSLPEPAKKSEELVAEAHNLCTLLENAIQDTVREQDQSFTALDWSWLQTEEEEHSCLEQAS

| Compound | observed | action | method | concentration | measurement | value |
| --- | --- | --- | --- | --- | --- | --- |
| Cc1nn(C)cc1-c1nc2c(N3CCN(Cc4ccc(Cl)cc4)CC3)c(Cl)cnc2[nH]1 | binding |  | competition with immobilised ligand | 1 µM | remaining binding | 100% |
| N#CC1(c2ccccn2)CCN(Cc2cc(C(=O)O)c(=O)n3ccccc23)CC1 | cell-free assay |  | competition with immobilised ligand | 1 µM | remaining binding | 100% |
| CC(C)(C)c1cc(C=C(C#N)C#N)cc(Br)c1O | enzyme activity | inhibitor |  | 0.5 µM | remaining activity | 95.7% |
| C#Cc1n[nH]c2c(-c3cn([C@@H](C)c4ccccn4)c(=O)[nH]c3=O)cc(F)cc12 | enzyme activity | inhibitor |  | 0.1 µM | inhibition | 0.8% |
| Cn1cncc1[C@](O)(COc1ccc(C#N)cc1-c1ccc(OC(F)(F)F)cc1)c1ccc(C#N)cc1 | cell-free assay |  | competition with immobilised ligand | 1 µM | remaining binding | 87% |
| O=c1[nH]c2ccccc2n1C1CCN(Cc2ccc(-c3[nH]c4cc5ncnc5cc4nc3-c3ccccc3)cc2)CC1 | enzyme activity |  |  | 0.5 µM | remaining activity | 101% |
| COc1ncccc1-c1cnn2ccc(N3CCN(C(=O)OC(C)C)CC3)nc12 | binding |  | competition with immobilised ligand | 1 µM | remaining binding | 61% |
| Cn1cc(-c2cc(F)cc(N3CCn4c(cc5c4CCCC5)C3=O)c2CO)cc(Nc2ccc(N3CCN(C4COC4)CC3)cn2)c1=O | enzyme activity | inhibitor |  | 0.1 µM | inhibition | 5% |
| C#Cc1n[nH]c2c(-c3cn([C@@H](C)c4ccccc4)c(=O)[nH]c3=O)cc(F)cc12 | enzyme activity | inhibitor |  | 0.1 µM | inhibition | -2.2% |
| Nc1ncc(-c2nc(N3CCOCC3)nc(N3CCOCC3)n2)c(C(F)F)n1 | binding |  | competition with immobilised ligand | 10 µM | remaining binding | 77% |
